Data set [1] in a line: Cytotoxicity against human HepG2 cells after 24 hrs by MTT assay. It counts as cell-based. As to conditions: read-out: LD50. The essentials:
(§1)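 Trypsinized cells seeded at 5 × 10³/well and allowed to adhere 18 h. Compounds added at varied concentrations for 24 h. MTT then added for 3 h, formazan dissolved in DMSO, absorbance read at 570 and 630 nm. Viability taken as % of untreated control after background subtraction, and LD50 derived.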

The subject of data set [2] is Plasmodium falciparum. Put plainly: Antimalarial activity against chloroquine resistant, mefloquine sensitive Plasmodium falciparum W2 infected in human erythrocytes by [3H]-hypoxanthine incorporation assay. Format: functional, organism-based.
A short description of data set [3]: Cytotoxicity against african green monkey BGMK cells after 24 hrs by MTT assay. It counts as cell-based. The conditions noted are these: chlorocebus aethiops, read-out: LD50. The essentials:
as §1

Experimental findings from ChEMBL document CHEMBL1909555, “Synthesis and antimalarial activity of thioetherhydroxyethylsulfonamides, potential aspartyl protease inhibitors, Part 3” (Eur J Med Chem, 2011) are described below.

Values after ≈ are worked out from the molar mass of the structure shown.

For `CC(C)(C)OC(=O)N[C@@H](Cc1ccccc1)[C@H](O)CSc1ccccn1`, the CC50 at 24 h in data set [1] and in data set [3] was > 200 µg/mL in each case. Besides, the IC50 in data set [2] worked out at 31.7 µg/mL (≈ 84.6 µM).

`CC(C)(C)OC(=O)N[C@@H](Cc1ccccc1)[C@H](O)CSc1ncccn1`: the results for the CC50 at 24 h in data set [1] and in data set [3] were 197 µg/mL (≈ 525 µM) and 170 µg/mL (≈ 453 µM), respectively. Besides, in data set [2], the half-inhibitory concentration (IC50) was > 50 µg/mL.

As to `O=[N+]([O-])c1ccc(S(=O)(=O)N[C@@H](Cc2ccccc2)[C@H](O)CSc2ccccn2)cc1`, the CC50 at 24 h in data set [1] and in data set [3] was > 200 µg/mL in each case. The IC50 in data set [2] is > 50 µg/mL.

On to `Cc1ccc(S(=O)(=O)N[C@@H](Cc2ccccc2)[C@H](O)CSc2ccccn2)cc1`, for which the CC50 at 24 h is 191 µg/mL (≈ 446 µM) in data set [1] and 192 µg/mL (≈ 448 µM) in data set [3]. Moreover, the 50% inhibitory concentration (IC50) in data set [2] was > 50 µg/mL.

Regarding `O=[N+]([O-])c1ccc(S(=O)(=O)N[C@@H](Cc2ccccc2)[C@H](O)CSc2ncccn2)cc1`, the CC50 at 24 h in data set [1] and in data set [3] was > 200 µg/mL in each case. Further, in data set [2], the IC50 was determined as 15 µg/mL (≈ 32.6 µM).

Consider `O=S(=O)(N[C@@H](Cc1ccccc1)[C@H](O)CSc1ncccn1)c1ccc(Br)cc1`, for which the CC50 at 24 h turned out to be 101 µg/mL (≈ 204 µM) in data set [1] and 99 µg/mL (≈ 200 µM) in data set [3]. In data set [2], the IC50 was determined as 25 µg/mL (≈ 50.6 µM).
